Reference: ChEMBL document CHEMBL4613248, “Twelfth-Position Deuteration of Nevirapine Reduces 12-Hydroxy-Nevirapine Formation and Nevirapine-Induced Hepatocyte Death” (J Med Chem, 2020)

Columns and labels:
Format in all cases: cell-based
Hepatocyte [1] = assay: Induction of change in MSRA protein expression in human primary hepatocytes at 10 uM incubated for 48 hrs by relative-quantitation label-free proteomics analysis relative to NVP
Method in brief: (§1)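 Cryoplateable pooled human hepatocytes (10 mixed-sex donors per pool; three pools), adhered overnight, then given fresh medium containing compound (10 μM), NVP (10 μM) or vehicle (0.1% DMSO) for 48 h. Lysate reduced (DTT) and alkylated (iodoacetamide), acetone-precipitated and digested with trypsin. Label-free Top10 nanoLC-MS with precursor ion area quantitation; unpaired t test P values, Cohen's d effect size.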

Hepatocyte [2] = assay: Induction of change in CARS2 protein expression in human primary hepatocytes at 10 uM incubated for 48 hrs by relative-quantitation label-free proteomics analysis relative to NVP; method in brief: as §1
Hepatocyte [3] = assay: Induction of change in ALAD protein expression in human primary hepatocytes at 10 uM incubated for 48 hrs by relative-quantitation label-free proteomics analysis relative to NVP; method in brief: as §1

Compound: [2H]C([2H])([2H])c1ccnc2c1NC(=O)c1cccnc1N2C1CC1
- fold change (FC) (Hepatocyte [1]): -2.05
- fold change (FC) (Hepatocyte [2]): 1.85
- fold change (FC) (Hepatocyte [3]): -1.86
